# Data published in ChEMBL document CHEMBL1811845, “Modulation of GABAA-receptors by honokiol and derivatives: subtype selectivity and structure-activity relationship” (J Med Chem, 2011).
# What was measured:
# Oocyte [1] = assay: Modulation of GABA alpha1beta2gamma2s receptor expressed in Xenopus laevis oocytes assessed as potentiation of GABA-induced chloride current at holding potential -70 mV at 10 uM by two-microelectrode voltage clamp technique in presence of 1 uM of flumazenil relative to GABA; assay type: cell-based
# [2] = target: T1, Gamma-aminobutyric acid receptor subunit alpha-3/ beta-2 (Homo sapiens, UniProt P34903+P47870); assay: Modulation of GABA Aalpha3beta2 receptor expressed in Xenopus laevis oocytes assessed as potentiation of GABA-induced chloride current at holding potential -70 mV by two-microelectrode voltage clamp technique; assay type: cell-based, Oocyte
# T1 sequence (P47870 whole entry): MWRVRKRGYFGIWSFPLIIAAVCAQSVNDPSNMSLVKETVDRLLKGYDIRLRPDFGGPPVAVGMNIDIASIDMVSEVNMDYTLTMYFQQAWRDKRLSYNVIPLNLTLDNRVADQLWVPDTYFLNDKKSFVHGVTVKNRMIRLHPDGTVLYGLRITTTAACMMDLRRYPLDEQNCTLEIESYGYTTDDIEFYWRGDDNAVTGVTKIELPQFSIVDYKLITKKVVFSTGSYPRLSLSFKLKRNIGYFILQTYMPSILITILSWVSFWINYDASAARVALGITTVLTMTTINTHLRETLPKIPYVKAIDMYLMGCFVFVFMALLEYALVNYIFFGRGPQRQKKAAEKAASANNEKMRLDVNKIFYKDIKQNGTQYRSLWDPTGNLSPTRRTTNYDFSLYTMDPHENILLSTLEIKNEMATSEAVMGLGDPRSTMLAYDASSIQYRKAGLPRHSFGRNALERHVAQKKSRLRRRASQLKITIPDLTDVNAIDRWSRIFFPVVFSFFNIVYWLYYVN
# T1 sequence (P34903 whole entry): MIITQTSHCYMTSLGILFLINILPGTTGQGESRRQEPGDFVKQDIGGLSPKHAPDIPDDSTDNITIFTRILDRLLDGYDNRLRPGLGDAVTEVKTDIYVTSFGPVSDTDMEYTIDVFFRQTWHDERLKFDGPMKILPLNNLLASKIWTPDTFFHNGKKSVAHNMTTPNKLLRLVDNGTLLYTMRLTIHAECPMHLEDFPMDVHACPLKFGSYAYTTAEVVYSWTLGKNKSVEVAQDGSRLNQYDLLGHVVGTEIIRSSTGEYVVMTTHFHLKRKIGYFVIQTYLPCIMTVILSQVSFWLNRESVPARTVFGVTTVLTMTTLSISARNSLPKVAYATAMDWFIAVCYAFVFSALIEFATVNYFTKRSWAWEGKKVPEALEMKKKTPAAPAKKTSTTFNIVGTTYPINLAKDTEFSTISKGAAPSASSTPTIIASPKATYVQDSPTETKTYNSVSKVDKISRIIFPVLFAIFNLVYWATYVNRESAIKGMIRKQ
# Outline: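 Stage V–VI Xenopus oocytes, defolliculated with 2 mg/mL collagenase, injected with α(1, 2, 3 or 5) and β2 cRNAs mixed 1:1, then kept at 18 °C in ND96 (pH 7.4). Enhancement = I(GABA+compound)/IGABA − 1. Curves were Hill-fitted for EC50. Bath DMSO was at most 0.3%, matched in controls.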
# [3] = Modulation of GABA alpha1beta2gamma2s receptor expressed in Xenopus laevis oocytes assessed as potentiation of GABA-induced chloride current at holding potential -70 mV by two-microelectrode voltage clamp technique; assay type: cell-based; details: Oocyte
# Outline: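 Oocytes were injected with α1, β2 and γ2s cRNAs mixed 1:1:10 and stored at 18 °C in ND96 (pH 7.4). GABA was applied at a concentration giving 3–7% of maximal current, determined for each oocyte. Enhancement was taken as (I(GABA+compound)/IGABA) − 1. Concentration–response data were fitted to a Hill equation. Control solutions carried equal DMSO, at most 0.3%.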
# [4] = target: Gamma-aminobutyric acid receptor subunit alpha-5/beta-2 (Homo sapiens) (UniProt P47870+P31644); assay: Modulation of GABA Aalpha5beta2 receptor expressed in Xenopus laevis oocytes assessed as potentiation of GABA-induced chloride current at holding potential -70 mV by two-microelectrode voltage clamp technique relative to GABA; assay type: cell-based; details: Oocyte
# Outline: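 Oocytes were injected with α1, α2, α3 or α5 plus β2 cRNA at a 1:1 ratio and stored at 18 °C in ND96, pH 7.4. Enhancement was (I(GABA+compound)/IGABA)−1, and concentration-response data were Hill-fitted for EC50 and nH. Matched DMSO was ≤0.3%.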
# Oocyte [5] = assay: Modulation of GABA alpha1beta2gamma2s receptor expressed in Xenopus laevis oocytes assessed as potentiation of GABA-induced chloride current at holding potential -70 mV at 10 uM by two-microelectrode voltage clamp technique in presence of 300 nM of Diazepam relative to GABA; assay type: cell-based
# [6] = target: T2, GABA-A receptor alpha-1/beta-3 (Homo sapiens, UniProt P14867+P28472); assay: Modulation of GABA Aalpha1beta3 receptor expressed in Xenopus laevis oocytes assessed as potentiation of GABA-induced chloride current at holding potential -70 mV by two-microelectrode voltage clamp technique; assay type: cell-based, Oocyte
# T2 sequence (P14867 whole entry): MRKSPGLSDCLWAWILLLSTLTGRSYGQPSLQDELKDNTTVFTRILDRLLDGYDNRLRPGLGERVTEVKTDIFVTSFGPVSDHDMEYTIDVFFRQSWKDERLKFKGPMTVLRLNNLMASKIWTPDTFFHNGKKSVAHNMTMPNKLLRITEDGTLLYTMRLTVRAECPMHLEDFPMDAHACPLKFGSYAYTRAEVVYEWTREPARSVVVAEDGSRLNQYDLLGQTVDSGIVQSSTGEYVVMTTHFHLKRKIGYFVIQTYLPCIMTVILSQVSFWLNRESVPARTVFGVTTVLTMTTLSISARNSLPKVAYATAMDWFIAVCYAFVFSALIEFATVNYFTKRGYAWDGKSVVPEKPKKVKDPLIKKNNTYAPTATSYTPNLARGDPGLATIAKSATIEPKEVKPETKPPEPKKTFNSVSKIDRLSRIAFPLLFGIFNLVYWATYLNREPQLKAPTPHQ
# T2 sequence (P28472 whole entry): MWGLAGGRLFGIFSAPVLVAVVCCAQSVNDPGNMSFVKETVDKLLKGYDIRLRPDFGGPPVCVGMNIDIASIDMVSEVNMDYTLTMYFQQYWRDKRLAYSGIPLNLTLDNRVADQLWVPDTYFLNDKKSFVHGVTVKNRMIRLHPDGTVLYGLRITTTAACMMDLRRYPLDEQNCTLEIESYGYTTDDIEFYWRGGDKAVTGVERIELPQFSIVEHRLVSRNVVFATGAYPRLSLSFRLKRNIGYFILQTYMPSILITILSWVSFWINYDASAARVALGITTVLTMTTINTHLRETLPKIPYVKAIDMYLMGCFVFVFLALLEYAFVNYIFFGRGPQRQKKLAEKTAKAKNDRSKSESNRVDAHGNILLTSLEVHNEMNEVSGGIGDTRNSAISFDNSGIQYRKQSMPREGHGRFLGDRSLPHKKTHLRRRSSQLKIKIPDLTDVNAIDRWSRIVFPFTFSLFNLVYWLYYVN
smiles,measurement,setting,value
C=CCc1ccc(O)c(-c2ccc(O)c(CC=C)c2)c1 [HONOKIOL],Activity,Oocyte [1],116%
same,EC50,[2],52.4 µM
same,EC50,[3],36.2 µM
same,Smax,[4],347%
same,Activity,Oocyte [5],244%
same,EC50,[6],59.6 µM
